# Data from ChEMBL document CHEMBL3259739, “Synthesis and structure-activity relationship of trisubstituted thiazoles as Cdc7 kinase inhibitors” (Eur J Med Chem, 2014).
# Activity calls are given as the source filed them.
# What was measured:
# [1] = Efflux ratio of permeability of the compound in pig LLC-PK1 cells; assay type: ADME, cell-based, Sus scrofa
# [2] = test system: rat MDR1; experiment: Apparent permeability of the compound in pig LLC-PK1 cells expressing rat MDR1; assay type: ADME, cell-based, Sus scrofa
# [3] = target: T1, CDC7/DBF4 (Cell division cycle 7-related protein kinase/Activator of S phase kinase) (Homo sapiens, UniProt O00311); experiment: Inhibition of Cdc7/Dbf4 (unknown origin) using 0.094 uM of ATP as substrate by AlphaScreen assay; assay type: protein-complex assay
# Summary of the method: (§1)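 Mechanism-of-action AlphaScreen run with 6 nM Cdc7/Dbf4 and 10 nM biotinylated MCM2 substrate. […] Reaction time was 2 h. Phospho-Ser53 MCM2 was read by antibody-bound acceptor beads with streptavidin donor beads. Rates and Ki were fitted to a competitive inhibition model.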
# [4] = target: T1, CDC7/DBF4 (Cell division cycle 7-related protein kinase/Activator of S phase kinase); experiment: Inhibition of Cdc7/Dbf4 (unknown origin) using 0.188 uM of ATP as substrate by AlphaScreen assay; assay type: protein-complex assay; summary of the method: as §1
# [5] = test system: rat MDR1; experiment: Efflux ratio of permeability of the compound in pig LLC-PK1 cells expressing rat MDR1; assay type: ADME, cell-based, Sus scrofa
# [6] = target: T1, CDC7/DBF4 (Cell division cycle 7-related protein kinase/Activator of S phase kinase); experiment: Inhibition of Cdc7/Dbf4 (unknown origin) using 0.375 uM of ATP as substrate by AlphaScreen assay; assay type: protein-complex assay; summary of the method: as §1
# [7] = target: T2, CDC7/DBF4 (Cell division cycle 7-related protein kinase/Activator of S phase kinase) (Homo sapiens) (UniProt Q9UBU7+O00311); experiment: Competitive inhibition of Cdc7/Dbf4 (unknown origin) using ATP as substrate by Michaelis-Menton/double-reciprocal plot analysis; assay type: protein-complex assay
# Summary of the method: (§2)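 AlphaScreen with 6 nM Cdc7/Dbf4 and 10 nM biotinylated His/avitag MCM2 (aa1-467) substrate. Phospho-Ser53 MCM2 detected with antibody-bound Protein A acceptor and streptavidin donor beads. Rates fitted by Michaelis–Menten and double-reciprocal plots.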
# [8] = target: T1, CDC7/DBF4 (Cell division cycle 7-related protein kinase/Activator of S phase kinase); experiment: Inhibition of Cdc7/Dbf4 (unknown origin) using 3 uM of ATP as substrate by AlphaScreen assay; assay type: protein-complex assay
# [9] = target: T1, CDC7/DBF4 (Cell division cycle 7-related protein kinase/Activator of S phase kinase); experiment: Inhibition of Cdc7/Dbf4 (unknown origin) using 18 uM of ATP as substrate by AlphaScreen assay; assay type: protein-complex assay
# [10] = target: T1, CDC7/DBF4 (Cell division cycle 7-related protein kinase/Activator of S phase kinase); experiment: Inhibition of Cdc7/Dbf4 (unknown origin) using 0.012 uM of ATP as substrate by AlphaScreen assay; assay type: protein-complex assay; summary of the method: as §2
# [11] = Oral bioavailability in Sprague-Dawley rat at 5 mg/kg; assay type: ADME, organism-based; details: in vivo
# Summary of the method: (§3)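 Male Sprague-Dawley rats given 5 mg/kg orally in 2% HPMC, 1% Tween80, pH2 (an iv arm received 2 mg/kg in DMSO). Plasma was sampled from 0.25 to 24 h and analyzed by LC/MS.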
# [12] = target: T1, CDC7/DBF4 (Cell division cycle 7-related protein kinase/Activator of S phase kinase); experiment: Inhibition of Cdc7/Dbf4 (unknown origin) using 0.037 uM of ATP as substrate by AlphaScreen assay; assay type: protein-complex assay
# [13] = target: T1, CDC7/DBF4 (Cell division cycle 7-related protein kinase/Activator of S phase kinase); experiment: Inhibition of Cdc7/Dbf4 (unknown origin) using 0.333 uM of ATP as substrate by AlphaScreen assay; assay type: protein-complex assay
# [14] = Apparent oral clearance in Sprague-Dawley rat at 5 mg/kg, po; assay type: ADME, organism-based; set-up: dose 5 mg/kg, route oral; details: in vivo
# [15] = test system: HCT-116; experiment: Cell cycle arrest in human HCT116 cells assessed as DNA accumulation at S/G2/M phase at 0.31 to 10 uM after 3 days using propidium iodide/RNase staining by flow cytometry; assay type: functional, cell-based
# Summary of the method: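 HCT-116 cells exposed to inhibitor for 3 d at the indicated concentrations. Cells harvested with Cell Stripper buffer, fixed in 70% ethanol, stained with propidium iodide/RNase, and DNA content analysed by flow cytometry.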
# [16] = test system: Mus musculus; experiment: Inhibition of Cdc7/Dbf4 in NCR nude mouse xenografted with human HCT116 cells assessed as reduction of phosphorylated MCM2 level in tumor at 150 mg/kg, iv after 3 hrs; assay type: functional; details: HCT-116, 3 h
# Summary of the method: (§4)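 Female athymic NCR/nu mice, 4–6 weeks old, bearing subcutaneous HCT-116 xenografts (5 × 10^6 cells in Matrigel) grown to about 250 mm3. Single iv dose formulated in 20% HPbCD, 1% HPMC, 1% PluronicF68, pH7 at 10 mg/ml; three mice per group. Tumors were homogenized in Tris lysis buffer with protease and phosphatase inhibitors. MSD capture with total MCM2 antibody, then phospho-Ser53 or total MCM2 detection by chemiluminescence; inhibition taken from the phospho/total ratio.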
# [17] = target: T1, CDC7/DBF4 (Cell division cycle 7-related protein kinase/Activator of S phase kinase); experiment: Inhibition of Cdc7/Dbf4 (unknown origin) using 27 uM of ATP as substrate by AlphaScreen assay; assay type: protein-complex assay
# [18] = AUC (0 to infinity) in Sprague-Dawley rat at 2 mg/kg, iv; assay type: ADME, organism-based; set-up: time infinity, dose 2 mg/kg, route intravenous; details: plasma
# [19] = target: T2, CDC7/DBF4 (Cell division cycle 7-related protein kinase/Activator of S phase kinase) (Homo sapiens); experiment: Inhibition of Cdc7/Dbf4 in human HCT116 cells assessed as reduction of MCM2 phosphorylation after 14 hrs; assay type: cell-based; details: HCT-116
# Summary of the method: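 HCT-116 cells were exposed to inhibitor across a 22-point dose response for 14 h. They were then immunostained for phospho-serine MCM2 using an Alexa Fluor 488 secondary, with a Hoechst nuclear counterstain. The percentage of cells with phospho-MCM2 signal above a threshold was scored by high-content imaging, and IC50 values were derived from that.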
# [20] = Clearance in Sprague-Dawley rat at 2 mg/kg, iv; assay type: ADME, organism-based; set-up: dose 2 mg/kg, route intravenous; details: in vivo
# [21] = target: T1, CDC7/DBF4 (Cell division cycle 7-related protein kinase/Activator of S phase kinase); experiment: Inhibition of Cdc7/Dbf4 (unknown origin) using 0.074 uM of ATP as substrate by AlphaScreen assay; assay type: protein-complex assay
# [22] = target: T1, CDC7/DBF4 (Cell division cycle 7-related protein kinase/Activator of S phase kinase); experiment: Inhibition of Cdc7/Dbf4 (unknown origin) using 0.025 uM of ATP as substrate by AlphaScreen assay; assay type: protein-complex assay
# [23] = test system: Plasma; experiment: Unbound plasma concentration in NCR nude mouse xenografted with human HCT116 cells at 150 mg/kg, iv after 6 hrs; assay type: ADME, organism-based, HCT-116; set-up: dose 150 mg/kg, route intravenous; details: in vivo
# Summary of the method: (§5)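 HCT-116 xenograft NCR/nu mice (three per group) were given a single iv dose in 20% HPbCD, 1% HPMC, 1% PluronicF68, pH7 at 10 mg/ml. Plasma collected at the time points was measured by LC/MS. Values were converted to unbound concentrations using percent plasma protein binding in mouse serum.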
# [24] = AUC (0 to t) in Sprague-Dawley rat at 5 mg/kg, po; assay type: ADME, organism-based; set-up: dose 5 mg/kg, route oral; details: plasma
# [25] = test system: Mus musculus; experiment: Inhibition of Cdc7/Dbf4 in NCR nude mouse xenografted with human HCT116 cells assessed as reduction of phosphorylated MCM2 level in tumor at 50 mg/kg, iv after 3 hrs; assay type: functional; details: HCT-116, 3 h; summary of the method: as §4
# [26] = target: T1, CDC7/DBF4 (Cell division cycle 7-related protein kinase/Activator of S phase kinase); experiment: Inhibition of Cdc7/Dbf4 (unknown origin) using 54 uM of ATP as substrate by AlphaScreen assay; assay type: protein-complex assay
# [27] = Cmax in Sprague-Dawley rat at 5 mg/kg, po; assay type: ADME, organism-based; set-up: dose 5 mg/kg, route oral; details: in vivo
# [28] = test system: Mus musculus; experiment: Toxicity in NCR nude mouse xenografted with human HCT116 cells assessed as appearance of moribund at 150 mg/kg, iv after 6 hrs; assay type: organism-based, HCT-116; set-up: dose 150 mg/kg, route intravenous; details: in vivo
# Summary of the method: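 Female athymic NCR/nu mice bearing subcutaneous HCT-116 xenografts (about 250 mm3) received a single iv dose in 20% HPbCD, 1% HPMC, 1% PluronicF68, pH7 (10 mg/ml); three mice per group. Tolerability was judged by observation over the 1–16 h sampling period.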
# [29] = Terminal half life in Sprague-Dawley rat at 5 mg/kg, po; assay type: ADME, organism-based; set-up: dose 5 mg/kg, route oral; details: in vivo, read-out: beta t1/2 (converted); summary of the method: as §3
# [30] = target: T1, CDC7/DBF4 (Cell division cycle 7-related protein kinase/Activator of S phase kinase); experiment: Inhibition of Cdc7/Dbf4 (unknown origin) using 1 uM of ATP as substrate by AlphaScreen assay; assay type: protein-complex assay
# [31] = test system: Plasma; experiment: Unbound plasma concentration in NCR nude mouse xenografted with human HCT116 cells at 150 mg/kg, iv after 1 hr; assay type: ADME, organism-based, HCT-116; set-up: dose 150 mg/kg, route intravenous; details: in vivo; summary of the method: as §5
# [32] = AUC (0 to infinity) in Sprague-Dawley rat at 5 mg/kg, po; assay type: ADME, organism-based; set-up: time infinity, dose 5 mg/kg, route oral; details: plasma
compound,measurement,setting,value
CCOC(=O)c1sc(-c2ccncc2)nc1O,efflux ratio,[1],1
same,Papp,[2],≥ 8.9 ×10⁻⁶ cm/s
same,IC50,[3],528 nM
same,IC50,[4],547 nM
same,efflux ratio,[5],1
same,IC50,[6],546 nM
same,inhibition,[7],Active
same,IC50,[8],419 nM
NC(=O)c1sc(-c2ccnc(N)n2)nc1-c1ccc(Cl)cc1Cl,IC50,[9],23 nM
same,IC50,[10],17 nM
same,bioavailability,[11],6.58%
same,IC50,[12],63 nM
same,IC50,[13],20 nM
same,CL/F,[14],1050 mL/min/kg
same,Activity,[15],Active
same,inhibition in vivo at 150 mg/kg,[16],38%
same,IC50,[17],44 nM
same,AUC(0-inf),[18],521 ng·h/mL
same,IC90,[19],6370 nM
same,clearance,[20],64.8 mL/min/kg
same,IC50,[21],64 nM
same,IC50,[22],40 nM
same,Cp(f),[23],> 1000 nM
same,AUC(0-t),[24],83.3 ng·h/mL
same,inhibition in vivo at 50 mg/kg,[25],39%
same,IC50,[26],86 nM
same,Cmax,[27],13 ng/mL
same,Activity,[28],Toxic
same,half-life,[29],3.73 h
same,IC50,[30],10 nM
same,Cp(f),[31],5000 nM
same,AUC(0-inf),[32],85.7 ng·h/mL
